# HTRA1 inhibitor = HTRA1 serine protease inhibitors, primary screen, biochemical, fluorescence polarization, HTS; Q92743; recombinant HTRA1, FP-rhodamine activity-based probe; inhibition, % at 5.96 µM; hit rate 0.5% among 340,000; AID 504803, 2011; in the data active means inhibition above about 36%;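 further: 0% = enzyme with DMSO and 100% = wells lacking enzyme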
# ARNT-TACC3 inh = disruptors of ARNT/TACC3 protein interaction, primary screen, biochemical, AlphaScreen, single concentration; Transforming acidic coiled-coil-containing protein 3 (Homo sapiens), Q9Y6A5; AlphaScreen His-ARNT PAS-B/GST-TACC3 binding, luminescence; TACC3 fragment carries E629A point mutation; inhibition, % at 9.99 µM; hit rate 0.66% among 390,000;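 active means mean inhibition of replicates at least 50% and at least half of replicates each reaching 50%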;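 further: 0% = complete ARNT plus TACC3 wells and 100% = ARNT alone without TACC3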
# mABHD4 FP = ABHD4 inhibitors, primary screen, biochemical, fluorescence polarization, mouse; purified mABHD4, FP-Rh probe fluorescence polarization; inhibition, % at 8.92 µM; hit rate 0.54% among 370,000; AID 720543, 2013;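 active means inhibition exceeding the mean over every tested compound plus 3 SD, cut at about 30% in these data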;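 further: 0% = plate median of compound wells and 100% = S159A mutant with DMSO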
#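 Test system: mouse ABHD4 enzyme, wild type. Reagent: FP-Rh fluorescent activity-based probe, added after compound pre-incubation. Timing: pre-incubation 45 min, probe exposure 60 min, at 25 °C. Technique: FP readout, ex 525 nm / em 598 nm. Benchmarks: high control S159A mutant with DMSO, low control median of compound wells.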
# SIAE primary = human SIAE inhibitors, primary screen, biochemical, fluorescence polarization, FP-Rh probe, 1536-well HTS; Sialate O-acetylesterase (Homo sapiens), Q9HAT2; SIAE FP-Rh probe binding; inhibition, % at 9.66 µM; hit rate 0.69% among 370,000;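 active means inhibition above a cutoff: mean of compounds within the control limits plus 3 SD of those, cut at about 17% in these data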;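 further: 0% = plate median of compound wells and 100% = probe without SIAE protein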
# Target sequence (Q9HAT2 whole entry, looked up): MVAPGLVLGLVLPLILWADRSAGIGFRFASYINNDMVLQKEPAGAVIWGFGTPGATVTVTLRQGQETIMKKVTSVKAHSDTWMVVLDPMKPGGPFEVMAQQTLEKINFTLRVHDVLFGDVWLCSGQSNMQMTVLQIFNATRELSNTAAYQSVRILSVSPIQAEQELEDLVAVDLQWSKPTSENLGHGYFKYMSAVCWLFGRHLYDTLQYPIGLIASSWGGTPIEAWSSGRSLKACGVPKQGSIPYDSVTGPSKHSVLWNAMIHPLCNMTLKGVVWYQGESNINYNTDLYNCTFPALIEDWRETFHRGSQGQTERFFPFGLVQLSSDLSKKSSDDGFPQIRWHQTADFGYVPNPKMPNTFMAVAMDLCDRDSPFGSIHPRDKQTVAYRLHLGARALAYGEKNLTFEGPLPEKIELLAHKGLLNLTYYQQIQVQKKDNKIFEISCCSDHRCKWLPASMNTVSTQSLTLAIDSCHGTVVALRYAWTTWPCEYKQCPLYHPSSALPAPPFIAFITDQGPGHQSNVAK
# TCR-CD3 inh = inhibitors of human TCR-CD3 interaction, primary screen, biochemical, fluorescence, TAMRA-labeled TCR probe | inhibition, % at 9.4 µM | hit rate 0.37% among 360,000 | AID 651800, 2012; in the data active means inhibition above about 19%;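 further: recombinant mutant TCR 2C K166C tagged with TAMRA read by polarization; 0% = receptor in buffer alone and 100% = receptor with positive control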
# AlphaScreen ctr = AlphaScreen signal interference compounds, dose response, artefact control for ARNT-TACC3 interaction inhibitor project, biochemical, luminescence, cherry-pick. shares compounds with ARNT-TACC3 inh. His-ARNT PASB-GST AlphaScreen artifact counter-screen. AC50, µM (top dose mostly 68 µM), inactives show at the highest dose activity change, negative = signal decrease. hit rate 50% among 1,200. AID 651705, 2012;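 active means every separate test run was called active for a drop in luminescence, with AC50 within twice the top valid dose, actives reach about 71 µM in these data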
# Starred values were filed as active, the others as inactive; x = no result shown; [ ] = another dose, or the depositor's remark. Only some compounds are listed: those with a hit (about 1.8% of all), similar ones and a draw of the others.
SMILES,HTRA1 inhibitor,ARNT-TACC3 inh,mABHD4 FP,SIAE primary,TCR-CD3 inh,AlphaScreen ctr
C[C@H]1CN([C@@H](C)CO)S(=O)(=O)c2ccc(C#CC3CCCC3)cc2O[C@@H]1CN(C)S(C)(=O)=O,x,-4,x,x,x,x
COc1cc(-c2nnc(NC(=O)c3ccco3)o2)cc(OC)c1OC,-2,43*,-4,-2,-7,-13%
O=C(C1CC1)N1C[C@H]2[C@@H](c3ccccc31)[C@@H](CO)N2C(=O)c1cccc(F)c1,x,4,x,x,x,x
Cc1ccc(C(=O)c2sc3nc4c(cc3c2N)CCC4)cc1,-3,-7,16,6,-4,x
CCCNC(=O)C[C@H]1CC[C@@H]2[C@H](COc3ccc(NC(=O)Nc4c(C)noc4C)cc3C(=O)N2C)O1,x,-6,x,x,x,x
COc1ccc(C(=O)Nc2nc(-c3ccccn3)cs2)cc1S(=O)(=O)N1CCOCC1,-8,62*,-6,12,-4,9.7µM*
Nc1ccc(NC(=O)c2ccccc2)c2c1C(=O)c1ccccc1C2=O,10,-9,13,3,-1,x
O=C(O)COc1ccccc1/C=N/NC(=O)c1cccc(S(=O)(=O)Nc2cccc(Cl)c2)c1,-28,52*,-74,-70,0,71µM*
Cc1ccc(N(C)S(=O)(=O)c2cccc(C(=O)Oc3ccc4c(C)cc(=O)oc4c3)c2)cc1,-3,53*,13,-8,-3,-21%
COc1ccccc1OCc1nc(C#N)c(NCCCn2ccnc2)o1,0,34*,4,-1,-2,-10%
CC(C)NC(=O)N(C)C[C@H]1Oc2ccc(N(C)C)cc2CC(=O)N([C@@H](C)CO)C[C@@H]1C,x,60*,x,x,x,10%[42 µM]
O=C(N[C@H]1CC[C@H](CCn2cc(-c3ccccn3)nn2)O[C@H]1CO)c1cccnc1,x,85*,x,x,x,44µM*
c1ccc(CSc2nc3ccccc3[nH]2)cc1,-8,-8,-3,0,4,x
COc1ccc(S(=O)(=O)N2CCCOC2CNC(=O)C(=O)NCCCn2ccnc2)cc1OC (stereo unspecified),1,40*,1,-1,-4,-11%
C[C@@H]1CN([C@H](C)CO)C(=O)c2cccc(NC(=O)C3CC3)c2O[C@H]1CN(C)C(=O)Nc1cccc2ccccc12,x,22,x,x,x,x
O=S(=O)(N[C@@H]1CC[C@@H](CCn2cc(-c3ccccn3)nn2)O[C@H]1CO)c1cccc(Cl)c1,x,66*,x,x,x,41µM*
O=S(=O)(Nc1nc2ccccc2nc1NCc1ccco1)c1ccc(Cl)cc1,8,0,-3,-6,1,x
Clc1cccc(Cl)c1NC1=NCCC1,1,-2,-1,1,-3,x
Cc1ccccc1C(=O)Nc1nnc(-c2ccco2)o1,6,62*,-1,3,4,-33%
Cc1cc(-c2ccccc2)nc(N/N=C/c2ccccc2)n1,-5,34,1,-2,3,x
O=C(C[C@H]1CC[C@@H]2NC[C@@H](O)COC[C@H]2O1)NCc1ccc(Oc2ccccc2)cc1,x,6,x,x,x,x
C[C@@H]1CN([C@@H](C)CO)C(=O)c2cc(NC(=O)CCN3CCOCC3)ccc2O[C@@H]1CN(C)Cc1ccncc1,x,51*,x,x,x,-7%[38 µM]
O=c1[nH]c(N2CCOCC2)cc2ccccc12,7,41*,-1,-2,-1,-8%
COc1ccc(NC(=O)N[C@@H]2CC[C@H](CCn3cc(-c4ccccn4)nn3)O[C@@H]2CO)cc1,x,63*,x,x,x,51µM*
Cc1cccc(C(=O)Nc2nnc(-c3ccncc3)o2)c1,6,62*,-6,-7,-3,-27%
SMILES,HTRA1 inhibitor,ARNT-TACC3 inh,mABHD4 FP,SIAE primary,TCR-CD3 inh,AlphaScreen ctr
Cc1ccc(/C=N/Nc2cccc3cccnc23)c(O)c1,29,27,21,14,0,x
COc1cc2c(cc1OC)-c1cc(Nc3cccc(C)c3)nc(=O)n1CC2,-6,53*,-1,-16,6,0%
Cc1ccc(Cn2cccc(NS(C)(=O)=O)c2=O)cc1,2,64*,6,4,6,-5%
Cc1cc(C)cc(Nc2ccc(C(=O)O)cc2N)c1,23,4,12,5,15,x
COCCNC(=O)C[C@H]1CC[C@H]2[C@H](COc3ccc(NC(=O)Nc4ccccc4)cc3C(=O)N2C)O1,x,12,x,x,x,x
C[C@H]1CN([C@@H](C)CO)C(=O)Cc2cc(NC(=O)CCCCCC(=O)Nc3ccccc3N)ccc2O[C@H]1CN(C)Cc1ccc(C(F)(F)F)cc1,x,9,x,x,x,x
Cc1c(C(=O)N2CCCCC2)c(S(=O)(=O)N(C)Cc2ccco2)c(C)n1C,11,-5,-5,0,-5,x
COc1ccc(NC(=O)Nc2ccc3c(c2)CC(=O)N([C@H](C)CO)C[C@H](C)[C@@H](CN(C)Cc2ccc(Oc4ccccc4)cc2)O3)cc1,x,55*,x,x,x,19µM*
COc1cccc(Nc2ccc(C(=O)O)cc2N)c1,15,-5,22,-2,1,x
O=C(C[C@@H]1CC[C@H]2[C@@H](COC[C@H](O)CN2C(=O)c2ccccc2F)O1)N1CCOCC1,x,-8,x,x,x,x
O=C(CCCSc1ccccc1)Nc1nc(-c2ccccn2)cs1,-8,35,-4,-8,8,x
COc1cc(/C=C2\S/C(=N/S(=O)(=O)c3ccccc3)NC2=O)c([N+](=O)[O-])cc1OC,-2,9.7*,5,-4,6,-25%
O=C(CSc1ccc2nnc(-c3ccccn3)n2n1)Nc1ccc(F)cc1F,0,53*,4,-7,3,-34%
CN(C)CCCNc1cc(O)c2ncccc2c1,19,64*,15,12,-9,6.2µM*
Cc1cccc(S(=O)(=O)N[C@@H]2CC[C@@H](CCn3cc(-c4ccccn4)nn3)O[C@@H]2CO)c1,x,98*,x,x,x,-36%[38 µM]
Cn1cccc1C(=O)Nc1nc(-c2ccccn2)cs1,1,63*,14,-2,3,20µM*
NS(=O)(=O)c1ccc(CCNC(=O)COC(=O)c2ccc([N+](=O)[O-])o2)cc1,21,71*,3,2,0,-10%

# Source: PubChem (several laboratories)
